In ChEMBL document CHEMBL1138270, “Antimycobacterial activities of novel 1-(cyclopropyl/tert-butyl/4-fluorophenyl)-1,4-dihydro- 6-nitro-4-oxo-7-(substituted secondary amino)-1,8-naphthyridine-3-carboxylic acid” (J Med Chem, 2007):
Values after ≈ are worked out from the molar mass of the structure shown.

What was measured:
Vero = assay: Cytotoxicity against Vero cells after 72 hrs by MTT assay; format: cell-based; conditions: Chlorocebus sabaeus
How it was run: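 Vero cells were exposed to serially diluted compound up to 62.5 µg/mL for 72 h. Viability was read by cellular conversion of MTT to formazan (CellTiter 96 non-radioactive proliferation assay), and IC50 was derived.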

[1] = test system: Mycobacterium tuberculosis; assay: Antimycobacterial activity against Mycobacterium tuberculosis H37Rv by agar dilution method; format: functional
How it was run: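 MIC was determined by agar dilution, in duplicate.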

[2] = test system: Mycolicibacterium smegmatis; assay: Antimicrobial activity against Mycobacterium smegmatis by agar dilution method; format: functional
How it was run: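 Agar dilution against M. smegmatis ATCC 14468; MIC determined in duplicate.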

CC1(C)COCN1c1nc2c(cc1[N+](=O)[O-])c(=O)c(C(=O)O)cn2C1CC1
IC50 (Vero): 167 µM | MIC [1]: 0.51 µM (≈ 0.191 µg/mL) | MIC [2]: 4.17 µM (≈ 1.56 µg/mL)

O=C(O)c1cn(-c2ccc(F)cc2)c2nc(N3CCN(C(=O)C4COc5ccccc5O4)CC3)c([N+](=O)[O-])cc2c1=O (configuration not stated)
IC50 (Vero): > 54.3 µM | MIC [1]: 10.9 µM (≈ 6.25 µg/mL) | MIC [2]: 21.7 µM (≈ 12.5 µg/mL)

O=C(O)c1cn(-c2ccc(F)cc2)c2nc(N3CCN(C(c4ccccc4)c4ccc(Cl)cc4)CC3)c([N+](=O)[O-])cc2c1=O (configuration not stated)
IC50 (Vero): 102 µM | MIC [1]: 1.27 µM (≈ 0.78 µg/mL) | MIC [2]: 5.09 µM (≈ 3.13 µg/mL)

CC(C)(C)n1cc(C(=O)O)c(=O)c2cc([N+](=O)[O-])c(N3CCN(C(c4ccccc4)c4ccc(Cl)cc4)CC3)nc21 (configuration not stated)
IC50 (Vero): > 108 µM | MIC [1]: 1.35 µM (≈ 0.778 µg/mL) | MIC [2]: 174 µM (≈ 100 µg/mL)

O=C(O)c1cn(C2CC2)c2nc(N3CCN(C(c4ccccc4)c4ccc(Cl)cc4)CC3)c([N+](=O)[O-])cc2c1=O (configuration not stated)
IC50 (Vero): 112 µM | MIC [1]: 5.59 µM (≈ 3.13 µg/mL) | MIC [2]: 22.3 µM (≈ 12.5 µg/mL)

O=C(O)c1cn(-c2ccc(F)cc2)c2nc(N3CCC(O)(c4ccc(Cl)cc4)CC3)c([N+](=O)[O-])cc2c1=O
IC50 (Vero): 59.6 µM | MIC [1]: 2.89 µM (≈ 1.56 µg/mL) | MIC [2]: 11.6 µM (≈ 6.25 µg/mL)

CC(C)(C)n1cc(C(=O)O)c(=O)c2cc([N+](=O)[O-])c(N3CCC(N4CCCCC4)CC3)nc21
IC50 (Vero): > 137 µM | MIC [1]: 1.7 µM (≈ 0.778 µg/mL) | MIC [2]: 6.84 µM (≈ 3.13 µg/mL)

O=C(O)c1cn(C2CC2)c2nc(N3CCC(n4c(=O)[nH]c5cc(Cl)ccc54)CC3)c([N+](=O)[O-])cc2c1=O
IC50 (Vero): 55.5 µM | MIC [1]: 2.97 µM (≈ 1.56 µg/mL) | MIC [2]: 23.8 µM (≈ 12.5 µg/mL)

CC(C)(C)n1cc(C(=O)O)c(=O)c2cc([N+](=O)[O-])c(N3CCC(n4c(=O)[nH]c5cc(Cl)ccc54)CC3)nc21
IC50 (Vero): 57.7 µM | MIC [1]: 2.88 µM (≈ 1.56 µg/mL) | MIC [2]: 11.5 µM (≈ 6.24 µg/mL)

O=C(O)c1cn(C2CC2)c2nc(N3CCC(O)(c4ccc(Cl)cc4)CC3)c([N+](=O)[O-])cc2c1=O
IC50 (Vero): 64.4 µM | MIC [1]: 6.46 µM (≈ 3.13 µg/mL) | MIC [2]: 25.8 µM (≈ 12.5 µg/mL)

CCN(CC)C(=O)C1CCCN(c2nc3c(cc2[N+](=O)[O-])c(=O)c(C(=O)O)cn3C2CC2)C1 (configuration not stated)
IC50 (Vero): > 137 µM | MIC [1]: 3.41 µM (≈ 1.56 µg/mL) | MIC [2]: 109 µM (≈ 50 µg/mL)

CCN(CC)C(=O)C1CCCN(c2nc3c(cc2[N+](=O)[O-])c(=O)c(C(=O)O)cn3-c2ccc(F)cc2)C1 (configuration not stated)
IC50 (Vero): > 122 µM | MIC [1]: 3.05 µM (≈ 1.56 µg/mL) | MIC [2]: 12.2 µM (≈ 6.25 µg/mL)

CCN(CC)C(=O)C1CCCN(c2nc3c(cc2[N+](=O)[O-])c(=O)c(C(=O)O)cn3C(C)(C)C)C1 (configuration not stated)
IC50 (Vero): > 132 µM | MIC [1]: 3.29 µM (≈ 1.56 µg/mL) | MIC [2]: 106 µM (≈ 50 µg/mL)

O=C(O)c1cn(-c2ccc(F)cc2)c2nc(N3CCN(Cc4ccc5c(c4)OCO5)CC3)c([N+](=O)[O-])cc2c1=O
IC50 (Vero): 57.1 µM | MIC [1]: 11.4 µM (≈ 6.25 µg/mL) | MIC [2]: 45.7 µM (≈ 25 µg/mL)

CC(C)(C)n1cc(C(=O)O)c(=O)c2cc([N+](=O)[O-])c(N3CCN(Cc4ccc5c(c4)OCO5)CC3)nc21
IC50 (Vero): > 123 µM | MIC [1]: 1.53 µM (≈ 0.78 µg/mL) | MIC [2]: 6.14 µM (≈ 3.13 µg/mL)

O=C(O)c1cn(-c2ccc(F)cc2)c2nc(N3CCC4(CC3)OCCO4)c([N+](=O)[O-])cc2c1=O
IC50 (Vero): 133 µM | MIC [1]: 6.65 µM (≈ 3.13 µg/mL) | MIC [2]: 26.6 µM (≈ 12.5 µg/mL)

CN1CCN(c2nc3c(cc2[N+](=O)[O-])c(=O)c(C(=O)O)cn3C2CC2)CC1c1ccccc1 (configuration not stated)
IC50 (Vero): 139 µM | MIC [1]: 6.96 µM (≈ 3.13 µg/mL) | MIC [2]: 27.8 µM (≈ 12.5 µg/mL)

CC(C)(C)NC(=O)C1c2ccccc2CCN1c1nc2c(cc1[N+](=O)[O-])c(=O)c(C(=O)O)cn2C1CC1 (configuration not stated)
IC50 (Vero): 124 µM | MIC [1]: 3.09 µM (≈ 1.56 µg/mL) | MIC [2]: 24.7 µM (≈ 12.5 µg/mL)

O=C(O)c1cn(C2CC2)c2nc(N3CCSCC3)c([N+](=O)[O-])cc2c1=O
IC50 (Vero): 166 µM | MIC [1]: 8.32 µM (≈ 3.13 µg/mL) | MIC [2]: 33.2 µM (≈ 12.5 µg/mL)

CN1CCN(c2nc3c(cc2[N+](=O)[O-])c(=O)c(C(=O)O)cn3C(C)(C)C)CC1c1ccccc1 (configuration not stated)
IC50 (Vero): > 134 µM | MIC [1]: 0.84 µM (≈ 0.391 µg/mL) | MIC [2]: 13.4 µM (≈ 6.25 µg/mL)

O=C(O)c1cn(C2CC2)c2nc(N3CCN(C(=O)C4COc5ccccc5O4)CC3)c([N+](=O)[O-])cc2c1=O (configuration not stated)
IC50 (Vero): 59.9 µM | MIC [1]: 12 µM (≈ 6.25 µg/mL) | MIC [2]: 6 µM (≈ 3.13 µg/mL)

COc1ccc(CC2C3=C(CCCC3)CCN2c2nc3c(cc2[N+](=O)[O-])c(=O)c(C(=O)O)cn3-c2ccc(F)cc2)cc1 (configuration not stated)
IC50 (Vero): < 53.5 µM | MIC [1]: 10.7 µM (≈ 6.25 µg/mL) | MIC [2]: 85.5 µM (≈ 50 µg/mL)

CC1CN(c2nc3c(cc2[N+](=O)[O-])c(=O)c(C(=O)O)cn3C2CC2)CC(C)O1 (configuration not stated)
IC50 (Vero): > 161 µM | MIC [1]: 4.02 µM (≈ 1.56 µg/mL) | MIC [2]: 32.2 µM (≈ 12.5 µg/mL)

CC1CN(c2nc3c(cc2[N+](=O)[O-])c(=O)c(C(=O)O)cn3C(C)(C)C)CC(C)O1 (configuration not stated)
IC50 (Vero): 159 µM | MIC [1]: 7.74 µM (≈ 3.13 µg/mL) | MIC [2]: 15.4 µM (≈ 6.25 µg/mL)

O=C(O)c1cn(-c2ccc(F)cc2)c2nc(N3CCC(N4CCCCC4)CC3)c([N+](=O)[O-])cc2c1=O
IC50 (Vero): > 126 µM | MIC [1]: 3.15 µM (≈ 1.56 µg/mL) | MIC [2]: 25.2 µM (≈ 12.5 µg/mL)

CC(C)(C)n1cc(C(=O)O)c(=O)c2cc([N+](=O)[O-])c(N3CCN(C(=O)C4COc5ccccc5O4)CC3)nc21 (configuration not stated)
IC50 (Vero): 116 µM | MIC [1]: 1.45 µM (≈ 0.779 µg/mL) | MIC [2]: 5.82 µM (≈ 3.13 µg/mL)

O=C(O)c1cn(C2CC2)c2nc(N3CCN(C(=O)c4ccco4)CC3)c([N+](=O)[O-])cc2c1=O
IC50 (Vero): 68.9 µM | MIC [1]: 6.9 µM (≈ 3.13 µg/mL) | MIC [2]: 27.6 µM (≈ 12.5 µg/mL)

CC(C)(C)NC(=O)C1c2ccccc2CCN1c1nc2c(cc1[N+](=O)[O-])c(=O)c(C(=O)O)cn2C(C)(C)C (configuration not stated)
IC50 (Vero): 120 µM | MIC [1]: 2.99 µM (≈ 1.56 µg/mL) | MIC [2]: 6 µM (≈ 3.13 µg/mL)

O=C(O)c1cn2c(n1)CN(c1nc3c(cc1[N+](=O)[O-])c(=O)c(C(=O)O)cn3C1CC1)CC2
IC50 (Vero): 142 µM | MIC [1]: 3.54 µM (≈ 1.56 µg/mL) | MIC [2]: 28.4 µM (≈ 12.5 µg/mL)

CC(C)(C)n1cc(C(=O)O)c(=O)c2cc([N+](=O)[O-])c(N3CCN(C(=O)c4ccco4)CC3)nc21
IC50 (Vero): 133 µM | MIC [1]: 3.32 µM (≈ 1.56 µg/mL) | MIC [2]: 6.67 µM (≈ 3.13 µg/mL)

O=C(O)c1cn(C2CC2)c2nc(N3CCN(Cc4ccc5c(c4)OCO5)CC3)c([N+](=O)[O-])cc2c1=O
IC50 (Vero): 127 µM | MIC [1]: 3.16 µM (≈ 1.56 µg/mL) | MIC [2]: 25.3 µM (≈ 12.5 µg/mL)

CC(C)(C)n1cc(C(=O)O)c(=O)c2cc([N+](=O)[O-])c(N3CCn4cc(C(=O)O)nc4C3)nc21
IC50 (Vero): > 137 µM | MIC [1]: 0.42 µM (≈ 0.192 µg/mL) | MIC [2]: 6.86 µM (≈ 3.13 µg/mL)

COc1ccc(CC2C3=C(CCCC3)CCN2c2nc3c(cc2[N+](=O)[O-])c(=O)c(C(=O)O)cn3C(C)(C)C)cc1 (configuration not stated)
IC50 (Vero): > 114 µM | MIC [1]: 5.73 µM (≈ 3.13 µg/mL) | MIC [2]: 11.4 µM (≈ 6.25 µg/mL)

O=C(O)c1cn(C2CC2)c2nc(N3CCC(N4CCCCC4)CC3)c([N+](=O)[O-])cc2c1=O
IC50 (Vero): > 142 µM | MIC [1]: 7.09 µM (≈ 3.13 µg/mL) | MIC [2]: 28.3 µM (≈ 12.5 µg/mL)

O=C(O)c1cn(-c2ccc(F)cc2)c2nc(N3CCN(C(=O)c4ccco4)CC3)c([N+](=O)[O-])cc2c1=O
IC50 (Vero): 123 µM | MIC [1]: 3.07 µM (≈ 1.56 µg/mL) | MIC [2]: 24.6 µM (≈ 12.5 µg/mL)

O=C(O)c1cn(-c2ccc(F)cc2)c2nc(N3CCC(n4c(=O)[nH]c5cc(Cl)ccc54)CC3)c([N+](=O)[O-])cc2c1=O
IC50 (Vero): 53.9 µM | MIC [1]: 2.69 µM (≈ 1.56 µg/mL) | MIC [2]: 10.8 µM (≈ 6.25 µg/mL)

CC(C)(C)NC(=O)C1c2ccccc2CCN1c1nc2c(cc1[N+](=O)[O-])c(=O)c(C(=O)O)cn2-c1ccc(F)cc1 (configuration not stated)
IC50 (Vero): 112 µM | MIC [1]: 2.79 µM (≈ 1.56 µg/mL) | MIC [2]: 11.2 µM (≈ 6.25 µg/mL)

CC(C)(C)n1cc(C(=O)O)c(=O)c2cc([N+](=O)[O-])c(N3CCC(O)(c4ccc(Cl)cc4)CC3)nc21
IC50 (Vero): 125 µM | MIC [1]: 3.11 µM (≈ 1.56 µg/mL) | MIC [2]: 24.9 µM (≈ 12.5 µg/mL)

O=C(O)c1cn(C2CC2)c2nc(N3CCC4(CC3)OCCO4)c([N+](=O)[O-])cc2c1=O
IC50 (Vero): 150 µM | MIC [1]: 7.52 µM (≈ 3.13 µg/mL) | MIC [2]: 30 µM (≈ 12.5 µg/mL)
